Measured values from ChEMBL document CHEMBL5325427.
In brackets after ≈: the same amount, converted by molar mass. Activity calls are given as the source filed them. No cut-off for these calls is given here.

Legend:
[1] = system: Vero C1008; experiment: Cytotoxicity against African green monkey Vero E6 cells measured after 72 hrs by crystal violet staining based analysis; format: toxicity, cell-based; settings: chlorocebus sabaeus, vero c1008, 72 h
In short: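 Vero-E6 cells were seeded at 3 × 10^5 cells/mL, grown 24 h at 37 °C with 5% CO2, then given graded compound concentrations in triplicate for 72 h. Stocks were made in 10% DMSO in DMEM. Cells were fixed in 10% formalin, stained with 0.1% crystal violet, dissolved in methanol and read at A570. CC50 was taken by nonlinear regression of log concentration versus normalised response against untreated cells.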

[2] = system: SARS-CoV-2; experiment: Antiviral activity against SARS-CoV-2 NRC-03-nhCoV infected in african green monkey Vero E6 cells assessed as inhibition of viral growth pre-infected cells with virus for 1 hr followed by compound addition for 1 hr and measured after 72 hrs by crystal violet staining based analysis; format: functional, organism-based; settings: Severe acute respiratory syndrome coronavirus 2, NRC-03-nhCoV, Vero C1008
[3] = Permeability of the compound across apical to basolateral side in human Caco-2 cells at pH 6.5 to 7.4; format: ADME, cell-based; settings: Caco-2, pH 6.5, read-out: permeability
In short: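 Caco-2 cells (0.5 × 10^6/well) were grown 7 days on collagen-coated transwell filters. Compound was dosed at 50, 75 and 100 μM input in 1% DMSO/HBSS, apical pH 6.5 and basolateral pH 7.4. Samples were taken every 30 min for 2 h in duplicate and quantified by LC/MS/MS. Papp was calculated from receiver concentration, time, area and mid-point donor and receiver concentrations. Monolayer integrity required fluorescein Papp below 1.5 × 10−6 cm/s.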

[4] = Stability in CD-1 mouse liver microsomes assessed as half life at 1 uM in presence of NADPH by LC-MS-MS analysis; format: ADME, Microsome
[5] = Stability in human liver microsomes assessed as half life at 1 uM in presence of NADPH by LC-MS-MS analysis; format: ADME, Microsome
[6] = Stability in CD-1 mouse liver microsomes assessed as compound remaining at 1 uM measured after 60 mins in absence of NADPH by LC-MS-MS analysis; format: ADME, Microsome; settings: read-out: Stability
In short: (§1)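 Compound was incubated in liver microsomes without NADPH. Percent remaining was measured after 60 min.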

[7] = Stability in human microsomes assessed as compound remaining at 1 uM measured after 60 mins in absence of NADPH by LC-MS-MS analysis; format: ADME, Microsome; settings: read-out: Stability; in short: as §1
[8] = system: SARS-CoV-2; experiment: Antiviral activity against SARS CoV-2 HCoV-19/Egypt/NRC-1/2020 infected in human Caco-2 cells assessed as inhibition of ORFb1 RNA at 20 ug/ml pre-infected with virus for 1 hr followed by cell addition for 1 hr and measured after 1 to 12 hrs by RT-PCR analysis relative to control; format: functional; settings: Severe acute respiratory syndrome coronavirus 2, HCoV-19/Egypt/NRC-1/2020, Caco-2, time 3-14 hrs
[9] = system: SARS-CoV-2; experiment: Antiviral activity against SARS CoV-2 infected in human Caco-2 cells assessed as reduction in INF-alpha expression at 20 ug/ml preincubated with cells for 24 hrs followed by viral infection and measured after 1 to 3 hrs by real-time PCR assay; format: functional, organism-based; settings: Severe acute respiratory syndrome coronavirus 2, dose 20.0 µg/ml, time 25-28 hrs
[10] = system: SARS-CoV-2; experiment: Antiviral activity against SARS CoV-2 infected in human Caco-2 cells assessed as reduction in IL-6 expression at 20 ug/ml preincubated with cells for 24 hrs followed by viral infection and measured after 3 to 12 hrs by real-time PCR assay; format: functional, organism-based; settings: Severe acute respiratory syndrome coronavirus 2, dose 20.0 µg/ml, time lower 27.0 hrs, time upper […]
[11] = system: SARS-CoV-2; experiment: Antiviral activity against SARS CoV-2 infected in human Caco-2 cells assessed as reduction in OAS1 expression at 20 ug/ml preincubated with cells for 24 hrs followed by viral infection and measured after 3 to 12 hrs by real-time PCR assay; format: functional, organism-based; settings: Severe acute respiratory syndrome coronavirus 2, dose 20.0 µg/ml, time lower 27.0 hrs, time upper […]
[12] = Toxicity in Balb/c mouse assessed as effect on body weight loss at 12.5 to 25 mg/kg, ip administered as multiple dose measured upto 15 days; format: organism-based; settings: in vivo, 360 h, dose 12.5-25 mg/kg, time < 15 day
In short: (§2)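 Female Balb/c mice were randomised to vehicle (0.5% DMSO in PBS) or 12.5 or 25 mg/kg intraperitoneally daily for 14 days, then followed 12 days after treatment. Body weight, haematology and blood chemistry were compared with vehicle controls; n = 3–5.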

[13] = Toxicity in Balb/c mouse assessed as change in histological variation in kidney at 12.5 to 25 mg/kg by H and E staining based analysis; format: organism-based; settings: in vivo, dose 12.5-25 mg/kg
In short: (§3)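 After the 14-day daily intraperitoneal dosing (12.5 or 25 mg/kg, female Balb/c), liver, kidney, spleen, heart and lung were fixed 24 h in 10% neutral-buffered formalin and paraffin-embedded. Sections of 4 μm were stained with H&E. Lesions were scored nil 0, mild 1, moderate 2, severe 3.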

[14] = Toxicity in Balb/c mouse assessed as change in histological variation in heart at 12.5 to 25 mg/kg by H and E staining based analysis; format: organism-based; settings: in vivo, dose 12.5-25 mg/kg; in short: as §3
[15] = Toxicity in Balb/c mouse assessed as histological changes in liver by measuring toxicity score at 12.5 mg/kg by H and E staining based analysis; format: organism-based; settings: in vivo; in short: as §3
[16] = Toxicity in Balb/c mouse assessed as histological changes in liver by measuring toxicity score at 25 mg/kg by H and E staining based analysis; format: organism-based; settings: in vivo; in short: as §3
[17] = Toxicity in Balb/c mouse assessed as histological changes in spleen by measuring toxicity score at 12.5 to 25 mg/kg by H and E staining based analysis; format: organism-based; settings: in vivo, dose 12.5-25 mg/kg
[18] = Toxicity in Balb/c mouse assessed as histological changes in kidney by measuring toxicity score at 12.5 to 25 mg/kg by H and E staining based analysis; format: organism-based; settings: in vivo, dose 12.5-25 mg/kg; in short: as §3
[19] = Toxicity in Balb/c mouse assessed as reduction in platelet population at 25 mg/kg; format: organism-based; settings: in vivo
[20] = Toxicity in Balb/c mouse assessed as effect on AST at 12.5 to 25 mg/kg; format: organism-based; settings: in vivo, dose 12.5-25 mg/kg; in short: as §2
[21] = Toxicity in Balb/c mouse assessed as effect on gamma GT at 12.5 to 25 mg/kg; format: organism-based; settings: in vivo, dose 12.5-25 mg/kg; in short: as §2
[22] = Toxicity in Balb/c mouse assessed as effect on total protein at 12.5 to 25 mg/kg; format: organism-based; settings: in vivo, dose 12.5-25 mg/kg; in short: as §2
[23] = Toxicity in Balb/c mouse assessed as effect on glucose at 12.5 to 25 mg/kg; format: organism-based; settings: in vivo, dose 12.5-25 mg/kg; in short: as §2
[24] = Toxicity in Balb/c mouse assessed as effect on urea at 12.5 to 25 mg/kg; format: organism-based; settings: in vivo, dose 12.5-25 mg/kg; in short: as §2
[25] = biological target: Replicase polyprotein 1ab (Severe acute respiratory syndrome coronavirus 2) (UniProt P0DTD1); experiment: Inhibition of SARS-CoV-2 3CLpro at 10 ug/ml preincubated with enzyme for 30 mins followed by substrate addition and measured after 4 hrs by fluorescence based analysis; settings: dose 10.0 µg/ml, time 4.5 hrs
In short: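 Recombinant SARS-CoV-2 3CLpro (1.5 ng/μl) was pre-incubated with compound 30 min at RT. Fluorogenic substrate was added to a final 40 μM and incubated 4 h at RT. Fluorescence was read at Ex 360/Em 460 nm. Wells were run in triplicate and blank was subtracted.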

[26] = system: SARS-CoV-2; experiment: Antiviral activity against SARS- CoV-2 infected in Vero E6 cells assessed as viral replication pretreated with cells for 24 hrs followed by viral infection for 1 hr and measured after 1 hr by plaque assay relative to control; format: functional, Severe acute respiratory syndrome coronavirus 2; settings: time 26 hrs

Q: With `COc1ccc2[nH]c3c(c2c1)C[C@]1(OC)CC[C@H]2c4[nH]c5ccccc5c4CCN2[C@@H]1C3` as the compound, how does the CC50 [1] read?
A: Its CC50 is 55.63 mg/L (≈ 130 µM).

Q: What about the IC50 [2] of the same compound?
A: The IC50 was 12.1 mg/L (≈ 28.3 µM).

Q: What about the Papp A→B [3] of the same compound?
A: The Papp A→B was 59 nm/s.

Q: What about the t1/2 [4] of the same compound?
A: The t1/2 was > 1 h.

Q: What about the t1/2 [5] of the same compound?
A: The t1/2 was > 1 h.

Q: And the remaining at 1 h, 1 µM [6]?
A: The remaining at 1 h, 1 µM was 108%.

Q: And the remaining at 1 h, 1 µM [7]?
A: The remaining at 1 h, 1 µM was 102%.

Q: And the inhibition at 20 µg/mL [8]?
A: Its inhibition at 20 µg/mL is > 70%.

Q: What about the Activity [9] of the same compound?
A: The Activity was “Active”.

Q: And the Activity [10]?
A: The Activity was “Active”.

Q: What about the Activity [11] of the same compound?
A: Its Activity is “Active”.

Q: What about the Activity [12] of the same compound?
A: Its Activity is “Non-Toxic”.

Q: And the Activity [13]?
A: Its Activity is “Non-Toxic”.

Q: What about the Activity [14] of the same compound?
A: Its Activity is “Non-Toxic”.

Q: What about the Activity [15] of the same compound?
A: Its Activity is 0.

Q: And the Activity [16]?
A: Its Activity is 0.

Q: And the Activity [17]?
A: The Activity was 0.

Q: And the Activity [18]?
A: Its Activity is 0.

Q: And the Activity [19]?
A: The Activity was “Non-Toxic”.

Q: What about the Activity [20] of the same compound?
A: Its Activity is “Non-Toxic”.

Q: What about the Activity [21] of the same compound?
A: Its Activity is “Non-Toxic”.

Q: And the Activity [22]?
A: The Activity was “Non-Toxic”.

Q: And the Activity [23]?
A: The Activity was “Non-Toxic”.

Q: What about the Activity [24] of the same compound?
A: Its Activity is “Non-Toxic”.

Q: What about the inhibition [25] of the same compound?
A: Its inhibition is “inactive”.

Q: And the Activity [26]?
A: Its Activity is 8.5%.
